ARFGAP1 inh = inhibitors of rat ARFGAP1; 360,000 tested, 0.26% active; inhibition, % at 16.5 µM; Q62848; Arfgap1-stimulated ARF1 GTP hydrolysis, GDP FP detection; AID 651572;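 active = inhibition above a per-plate limit, mean inhibition of low control wells plus 3 SD, cut at about 25% in these data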
Target sequence (Q62848 1-136 limits assumed): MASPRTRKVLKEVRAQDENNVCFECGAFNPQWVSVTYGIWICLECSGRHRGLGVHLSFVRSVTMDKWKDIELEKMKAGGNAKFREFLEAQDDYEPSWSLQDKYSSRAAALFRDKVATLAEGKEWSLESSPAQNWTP
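Material: truncated rat Arfgap1 GAP domain; Incubation: compound-enzyme preincubation 20 min, reaction 120 min, detection 60 min, 25 °C; Read-out: percent inhibition of Arfgap1-stimulated GTP hydrolysis; Technique: FP, GDP Alexa 633 tracer displaced from anti-GDP antibody, 620/688 nm; Controls: No-Arfgap1 wells (100%) versus DMSO full-reaction wells (0%); Replication: single well per compound.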
esBAF inh = inhibitors of esBAF chromatin remodeling in mouse ES cells; 350,000 tested, 2% active; AID 602393; Bmi1-luciferase knock-in reporter, 24 h; 100% = twice the neutral-well signal; reporter increase, % at 12.5 µM; in the data active = activation above about 40%;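 note: a rise in the Bmi1 reporter signal indicates esBAF inhibition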
SMARCA2 act = activators of SMARCA2 function; MG213 cells, MMTV-luciferase reporter, dexamethasone, overnight; activation, % at 9.1 µM; 370,000 tested, 1% active; in the data active = activation above about 7.8%
ASAP1 GAP inh = ASAP1 ArfGAP inhibition | ASAP1-stimulated ARF1 GTP hydrolysis, GDP FP detection | 360,000 tested, 0.19% active | inhibition, % at 16.5 µM | Q9ULH1 | AID 624377; in the data active = inhibition above about 25%
Of the large screens only hits and unclear results are named; the others gave an inactive call. In the library only some 2.6% were active in any assay of this set; here they are far more common.

O=C(NNC(=S)Nc1ccccc1)c1cccc(Br)c1	esBAF inh 47
COc1cc(/C=C/c2nc(N)nc(-c3ccccc3O)n2)cc(OC)c1OC	none
COc1ccc2c(c1)C1=NN(/C(C)=C\C(C)=O)C(c3ccccc3)C1CC2 (configuration not stated)	esBAF inh 48
C/C=C/c1ccc2c(c1)O[C@@H](CN(C)C(=O)c1cnccn1)[C@@H](C)CN([C@H](C)CO)S2(=O)=O	none (no result: ARFGAP1 inh, SMARCA2 act, ASAP1 GAP inh)
O=c1[nH]c2ccccc2nc1/C=C/c1ccc(F)cc1	esBAF inh 56
CO[C@@H]1CN(C)C(=O)c2ccc(NC(=O)c3nc4ccccc4s3)cc2OC[C@@H](C)NC[C@H]1C	none (no result: ARFGAP1 inh, SMARCA2 act, ASAP1 GAP inh)
CN(C)c1ccc(C(=O)Nc2cccc(S(=O)(=O)NC3=NCCCCC3)c2)cc1	esBAF inh 62
Cc1ccc(S(=O)(=O)Nc2ccc3c(c2)CC(=O)N([C@H](C)CO)C[C@@H](C)[C@@H](CN(C)Cc2ccccc2)O3)cc1	none (no result: ARFGAP1 inh, SMARCA2 act, ASAP1 GAP inh)
C#CCSc1ncc(-c2ccccc2)cn1	esBAF inh 72.7
CC(=O)c1cc(NC(=O)c2ccc(C)cc2)c(=O)oc1/C=C/N(C)C	esBAF inh 44
O=c1[nH]c2ccccc2nc1/C=C/c1ccc(O)cc1	esBAF inh 51
C[C@H]1CN([C@@H](C)CO)C(=O)c2cccc(NS(=O)(=O)c3ccc(Cl)cc3)c2O[C@@H]1CN(C)Cc1ccc(Cl)c(Cl)c1	none (no result: ARFGAP1 inh, SMARCA2 act, ASAP1 GAP inh)
CNC[C@@H]1OCCCC[C@H](C)Oc2ccc(NC(=O)CCC(F)(F)F)cc2C(=O)N([C@H](C)CO)C[C@@H]1C	none (no result: ARFGAP1 inh, SMARCA2 act, ASAP1 GAP inh)
O=C(Nc1cccc(F)c1)N[C@H]1CC[C@H](CCNS(=O)(=O)c2cccc(Cl)c2)O[C@H]1CO	none (no result: ARFGAP1 inh, SMARCA2 act, ASAP1 GAP inh)
COc1ccc(C(=O)c2c[nH]c3ccccc23)cc1	esBAF inh 60.9
Cc1ccccc1CN(C)C[C@@H]1OCc2cnnn2CCCC(=O)N([C@@H](C)CO)C[C@@H]1C	none (no result: ARFGAP1 inh, SMARCA2 act, ASAP1 GAP inh)
CS(=O)(=O)Nc1ccc2c(c1)[C@H]1C[C@H](CC(=O)NCc3ccccc3F)O[C@@H](CO)[C@H]1O2	none (no result: ARFGAP1 inh, SMARCA2 act, ASAP1 GAP inh)
CC(C)c1nnc(NC(=O)C2CCCCC2)s1	none
O=c1cc(-c2cccc(F)c2)oc2ccccc12	esBAF inh 51
O=C(Nc1nnc(-c2ccco2)s1)C1CCCCC1	esBAF inh 77
O=C(CCC1CCCC1)Nc1ccc([N+](=O)[O-])cn1	esBAF inh 59
CCS(=O)(=O)c1ccc2oc(Nc3ccccc3C)nc2c1	esBAF inh 54.7
CC1CCCN(C(=O)c2sc3cc([N+](=O)[O-])ccc3c2Cl)C1 (configuration not stated)	esBAF inh 46
C[C@H](CO)N1C[C@H](C)[C@H](CN(C)C(=O)Nc2ccc3c(c2)OCO3)OCc2cn(nn2)CCCC1=O	none (no result: ARFGAP1 inh, SMARCA2 act, ASAP1 GAP inh)
c1ccc2oc(SCc3cn4ccsc4n3)nc2c1	none
Nc1nc(-c2ccc(Cl)cc2)nnc1-c1ccc(Br)cc1	esBAF inh 52.0
FC(F)(F)Oc1ccc(Nc2nc3ccccc3o2)cc1	none (no result: esBAF inh)
Cc1cc(Nc2ccccc2)n(-c2ccc(C(=O)O)cc2)n1	none (no result: esBAF inh)
CC(C)N(Cc1nccn1C)C(=O)c1cc(COc2ccc(F)cc2Cl)on1	none
CNS(=O)(=O)c1cccc(C(=O)Nc2cccc(Cl)c2)c1	esBAF inh 48.2
CCOC(=O)/C(C#N)=C/c1ccc(-c2ccsc2C(=O)OC)o1	esBAF inh 54
Cc1ccc(C(=O)CSc2nnc3n2CCCCC3)s1	esBAF inh 64.8
CC(=O)c1ccc(NC(=O)c2ccc3snnc3c2)cc1	esBAF inh 62.9
COc1cc2sc(NC(=O)c3ccco3)nc2cc1Cl	esBAF inh 52
Cc1nc2ccc(NC(=O)c3cccs3)cc2s1	none (no result: esBAF inh)
CCCC(=O)Nc1ccc2c(c1)C(=O)N(C)[C@H]1CC[C@H](CC(=O)NCCOC)O[C@H]1CO2	none (no result: ARFGAP1 inh, SMARCA2 act, ASAP1 GAP inh)
COC(=O)Cc1ccc(NC(=O)c2cccs2)cc1	esBAF inh 49
O=C(Nc1ccccc1-c1ccccc1)c1ccc(=O)[nH]n1	esBAF inh 43
CCc1cc(C=NC2CCCCC2)c(O)s1	esBAF inh 51.2
CCOC(=O)c1cc(-c2ccc3c(c2)OCCO3)n[nH]1	none (no result: esBAF inh)
CCOC(=O)N1CCN(C(=O)c2ccc3oc(CCc4ccccc4)nc3c2)CC1	none
